For test [1], the target named is Amyloid-beta precursor protein (Homo sapiens) (UniProt P05067). Description: Inhibition of self-induced amyloid beta (1 to 42 residues) (unknown origin) aggregation at 20 uM incubated at 48 hrs by fluorimetry-based thioflavin T assay. The gist of the method: (§1)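 Aβ1-42 pretreated with HFIP (1 mg mL−1) and dried, then incubated with compound (20 μM) at 37 °C for 24 h; an aliquot transferred and incubated further to 48 h. Glycine–NaOH buffer pH 8.0 with 5 μM ThT added; fluorescence read at 440–485 nm. % inhibition calculated against the Aβ-only control taken as 0%.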
Amyloid-beta precursor protein (Homo sapiens), sequence (P05067 whole entry, the tested form may be a part): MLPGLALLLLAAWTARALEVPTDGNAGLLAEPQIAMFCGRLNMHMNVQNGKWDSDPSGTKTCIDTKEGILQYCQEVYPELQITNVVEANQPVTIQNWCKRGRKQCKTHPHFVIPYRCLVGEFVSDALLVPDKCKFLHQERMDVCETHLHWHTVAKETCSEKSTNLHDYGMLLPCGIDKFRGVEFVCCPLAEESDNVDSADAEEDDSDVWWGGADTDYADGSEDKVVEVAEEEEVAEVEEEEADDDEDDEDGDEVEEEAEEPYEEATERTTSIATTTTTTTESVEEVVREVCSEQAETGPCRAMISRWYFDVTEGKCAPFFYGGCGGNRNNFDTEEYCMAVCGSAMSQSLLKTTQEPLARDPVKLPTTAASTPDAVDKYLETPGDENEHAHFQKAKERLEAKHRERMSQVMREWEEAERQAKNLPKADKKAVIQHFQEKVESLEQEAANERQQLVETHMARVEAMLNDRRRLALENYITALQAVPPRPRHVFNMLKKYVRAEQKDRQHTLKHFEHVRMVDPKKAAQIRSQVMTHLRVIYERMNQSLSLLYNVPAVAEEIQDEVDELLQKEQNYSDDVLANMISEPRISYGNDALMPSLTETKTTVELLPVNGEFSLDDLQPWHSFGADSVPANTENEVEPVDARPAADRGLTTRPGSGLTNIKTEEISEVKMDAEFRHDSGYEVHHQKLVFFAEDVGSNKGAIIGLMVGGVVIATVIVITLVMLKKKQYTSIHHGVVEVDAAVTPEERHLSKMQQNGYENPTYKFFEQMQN

In test [2] the target is T1, Cholinesterase (Homo sapiens, UniProt P06276). Description: Inhibition of recombinant BuChE (unknown origin) using BTCI as substrate at 20 uM preincubated for 30 mins followed by substrate addition by TECAN multiplate reader analysis relative to control. In short, it runs like this: (§2)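 Ellman method as for AChE, using butyrylcholinesterase with BTCI as substrate. Enzyme and compound preincubated 30 min at 37 °C in a CO2 incubator, then DTNB and BTCI added; absorbance read at 417 nm. Screening at 20 μM as % inhibition; IC50 for compounds exceeding 50% inhibition at 20 μM. Triplicate.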
T1 sequence (P06276 whole entry): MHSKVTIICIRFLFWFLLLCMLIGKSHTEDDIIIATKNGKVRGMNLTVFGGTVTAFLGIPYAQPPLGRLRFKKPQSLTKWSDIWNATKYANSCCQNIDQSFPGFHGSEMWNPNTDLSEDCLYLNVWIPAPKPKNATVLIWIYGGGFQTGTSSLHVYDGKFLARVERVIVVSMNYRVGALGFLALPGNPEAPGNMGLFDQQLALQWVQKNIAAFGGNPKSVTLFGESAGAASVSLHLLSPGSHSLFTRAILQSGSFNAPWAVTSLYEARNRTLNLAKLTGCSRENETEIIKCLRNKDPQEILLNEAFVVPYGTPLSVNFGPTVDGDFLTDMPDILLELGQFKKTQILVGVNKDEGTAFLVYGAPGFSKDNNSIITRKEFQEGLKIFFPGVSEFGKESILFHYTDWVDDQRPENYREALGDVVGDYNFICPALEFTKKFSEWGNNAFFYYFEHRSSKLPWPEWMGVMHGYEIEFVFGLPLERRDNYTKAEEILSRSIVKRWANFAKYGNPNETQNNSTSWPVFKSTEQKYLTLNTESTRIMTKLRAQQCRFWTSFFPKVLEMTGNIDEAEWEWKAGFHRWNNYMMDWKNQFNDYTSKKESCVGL

The target in test [3] is T2, Amine oxidase [flavin-containing] B (Homo sapiens, UniProt P27338).
T2 sequence (P27338 whole entry): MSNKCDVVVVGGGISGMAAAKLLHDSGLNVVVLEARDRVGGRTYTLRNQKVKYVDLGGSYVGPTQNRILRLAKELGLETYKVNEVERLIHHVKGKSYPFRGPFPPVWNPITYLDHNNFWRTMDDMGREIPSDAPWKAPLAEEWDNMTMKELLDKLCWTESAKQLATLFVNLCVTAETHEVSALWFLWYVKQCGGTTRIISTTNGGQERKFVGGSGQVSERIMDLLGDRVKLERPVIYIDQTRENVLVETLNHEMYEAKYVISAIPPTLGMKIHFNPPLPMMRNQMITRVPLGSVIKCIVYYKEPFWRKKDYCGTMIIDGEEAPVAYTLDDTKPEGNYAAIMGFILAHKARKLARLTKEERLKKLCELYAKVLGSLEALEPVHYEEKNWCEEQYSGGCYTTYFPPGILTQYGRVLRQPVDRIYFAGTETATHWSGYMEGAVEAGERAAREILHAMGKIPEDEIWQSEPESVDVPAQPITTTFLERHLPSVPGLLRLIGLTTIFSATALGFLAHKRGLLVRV
Nature of the test: Inhibition of recombinant MAO-B (unknown origin) at 20 uM preincubated for 30 mins followed substrate addition by Amplex Red reagent based fluorescence analysis relative to control. In short, it runs like this:
(§3)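 Recombinant MAO enzyme preincubated with compound 30 min at 37 °C; substrate, HRP and Amplex Red working solution then added; H2O2 formation read at 37 °C by fluorescence, ex 545/em 590 nm. Screening at 20 μM as % inhibition versus control; IC50 only for compounds above 50% inhibition at 20 μM; triplicate (n = 3).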

Test [4] has as its target Amyloid-beta precursor protein (Homo sapiens) (UniProt P05067). Description: Inhibition of self-induced amyloid beta (1 to 42 residues) (unknown origin) aggregation at 20 uM incubated at 24 hrs by fluorimetry-based thioflavin T assay. The gist of the method: as §1
Test [5] addresses T3, Amine oxidase [flavin-containing] A (Homo sapiens, UniProt P21397).
T3 sequence (P21397 whole entry): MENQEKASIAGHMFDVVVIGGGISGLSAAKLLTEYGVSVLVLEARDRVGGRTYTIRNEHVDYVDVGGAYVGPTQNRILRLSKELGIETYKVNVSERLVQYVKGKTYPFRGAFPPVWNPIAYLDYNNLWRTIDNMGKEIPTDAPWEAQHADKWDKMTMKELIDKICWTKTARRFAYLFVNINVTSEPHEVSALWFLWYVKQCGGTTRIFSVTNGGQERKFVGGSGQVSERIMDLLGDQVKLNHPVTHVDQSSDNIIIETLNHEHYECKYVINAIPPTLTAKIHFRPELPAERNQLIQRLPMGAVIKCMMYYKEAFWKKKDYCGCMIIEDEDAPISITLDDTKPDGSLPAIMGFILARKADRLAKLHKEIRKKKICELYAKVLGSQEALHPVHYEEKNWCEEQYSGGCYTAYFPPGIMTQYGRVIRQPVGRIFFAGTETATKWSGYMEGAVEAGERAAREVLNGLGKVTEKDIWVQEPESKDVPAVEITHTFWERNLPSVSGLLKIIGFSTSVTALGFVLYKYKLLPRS
Description: Inhibition of recombinant MAO-A (unknown origin) at 20 uM preincubated for 30 mins followed substrate addition by Amplex Red reagent based fluorescence analysis relative to control. In short, it runs like this: as §3

In test [6] the target is T1, Cholinesterase. Description: Inhibition of recombinant BuChE (unknown origin) using BTCI as substrate preincubated for 30 mins followed by substrate addition by TECAN multiplate reader analysis. The gist of the method:
as §2

The target in test [7] is Amyloid-beta precursor protein (Homo sapiens) (UniProt P05067). Nature of the test: Inhibition of self-induced amyloid beta (1 to 42 residues) (unknown origin) aggregation assessed as reduction in plaques formation measured after 72 hrs by FE-SEM analysis. In short, it runs like this:
(§4)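 HFIP-pretreated Aβ1-42 incubated with or without inhibitor for 72 h; samples placed on carbon-coated copper grids, dried 1 h at 37 °C, imaged by FE-SEM. Glycine–NaOH buffer served as blank and Aβ alone as control.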

Test [8] has the same target. Nature of the test: Inhibition of self-induced amyloid beta (1 to 42 residues) (unknown origin) aggregation assessed as reduction in fibrils formation measured after 72 hrs by FE-SEM analysis. The gist of the method: as §4

Calls of active or inactive are those of the source. The calls are words filed in the database; no cut-off is given here.

In general, inhibition refers to how much of the control response was suppressed. Turning to `C#CCCCOc1c(CN2CCCCC2)cc(-c2cc(=O)c3ccccc3o2)cc1CN1CCCCC1`, the values for the inhibition (in test [1]; at Cholinesterase [2]; in test [4]) were 18%, 13.7% and 12%, respectively. In addition, the inhibition at 20 µM in test [3] was found to be 19.7%.
A word on the IC50: it is the concentration that inhibits the measured activity by half. For `C#CCCCOc1c(CN2CCc3ccccc3C2)cc(-c2cc(=O)c3ccccc3o2)cc1OC`, the inhibition at 20 µM in test [5] is 11.3%; in test [3] it was 19.8%. In addition, the inhibition on Cholinesterase [2] was determined as 51.5%. The IC50 on Cholinesterase [6] was 18.9 µM.
Regarding `C#CCCOc1c(CN2CCN(c3ccccc3)CC2)cc(-c2cc(=O)c3ccccc3o2)cc1OC`, the inhibition at 20 µM in test [5] was determined as 9.14%; in test [3], 35.4%. The inhibition on Cholinesterase [2] came to 1.63%.
Turning to `C#CCCCOc1c(CN2CCOCC2)cc(-c2cc(=O)c3ccccc3o2)cc1OCC`, the inhibition on Cholinesterase [2] was found to be 6.37%. The inhibition at 20 µM in test [3] was determined as 18.2%.
Consider `C#CCCCOc1c(CN2CCCCC2)cc(-c2cc(=O)c3ccccc3o2)cc1OC`, for which the values for the inhibition at 20 µM in test [5] and in test [3] were 0.75% and 15.6%, respectively. At Cholinesterase [2], the inhibition was 21.6%.
For `C#CCOc1c(CN2CCOCC2)cc(-c2cc(=O)c3ccccc3o2)cc1OCC`, in test [3], the inhibition at 20 µM came out at 8.37%.
As for `C#CCCCOc1c(CN2CCOCC2)cc(-c2cc(=O)c3ccccc3o2)cc1OC`, the inhibition on Cholinesterase [2] is 3.35%. In test [3], the inhibition at 20 µM came out at 18.8%.
`C#CCCOc1c(CN2CCOCC2)cc(-c2cc(=O)c3ccccc3o2)cc1OCC`: the results for the inhibition (in test [1]; at Cholinesterase [2]; in test [4]) were 23.7%, 4.42% and 24.6%, respectively. In test [3], the inhibition at 20 µM came out at 6.89%.
As for `C#CCCCOc1c(CN2CCN(c3ccccc3)CC2)cc(-c2cc(=O)c3ccccc3o2)cc1OC`, the inhibition at 20 µM in test [5] worked out at 2.6%; in test [3] it was 13.1%. For the same compound, the inhibition on Cholinesterase [2] stood at 1.69%.
For the compound `C#CCCCOc1c(CN2CCCCC2)cc(-c2cc(=O)c3ccccc3o2)cc1OCC`, the inhibition on Cholinesterase [2] was found to be 3.36%. The inhibition at 20 µM in test [3] is 15.6%.
With `C#CCOc1c(CN2CCOCC2)cc(-c2cc(=O)c3ccccc3o2)cc1CN1CCOCC1`, the inhibition was found to be 23.3% in test [1], 9.03% at Cholinesterase [2] and 14.4% in test [4]. In addition, the inhibition at 20 µM in test [3] was 36.5%.
For `C#CCCCOc1c(CN2CCOCC2)cc(-c2cc(=O)c3ccccc3o2)cc1CN1CCOCC1`, the figures for the inhibition (in test [1]; on Cholinesterase [2]; in test [4]) were 26.9%, 1% and 23.9%, respectively. Moreover, the inhibition at 20 µM in test [3] is 18.1%.
Consider `C#CCCOc1c(CN2CCOCC2)cc(-c2cc(=O)c3ccccc3o2)cc1OC`, for which the inhibition at 20 µM in test [5] came out at 7.98%; in test [3], 26.6%. In addition, at Cholinesterase [2], the inhibition is 3.11%.
As to `C#CCOc1c(CN2CCOCC2)cc(-c2cc(=O)c3ccccc3o2)cc1OC`, the inhibition in test [1] was 40.4%; at Cholinesterase [2] it was 1.17%; in test [4], 36.1%. In addition, the inhibition at 20 µM in test [3] came out at 15.1%.
Consider `C#CCCCOc1c(CN(C)Cc2ccccc2)cc(-c2cc(=O)c3ccccc3o2)cc1OC`, for which the inhibition at Cholinesterase [2] worked out at 17.6%. Moreover, the inhibition at 20 µM in test [3] amounted to 17.5%.
`C#CCOc1ccc(-c2cc(=O)c3ccccc3o2)cc1CN1CCOCC1`: the inhibition was 11.6% in test [1], 4.21% at Cholinesterase [2] and 9% in test [4]. In test [3], the inhibition at 20 µM stood at 28.1%.
As for `C#CCCCOc1c(CN2CCN(Cc3ccccc3)CC2)cc(-c2cc(=O)c3ccccc3o2)cc1OC`, the inhibition at 20 µM was determined as 5.26% in test [5] and 22.8% in test [3]. In addition, the inhibition is 28.1% in test [1], 7.42% on Cholinesterase [2] and 22.9% in test [4].
Regarding `Oc1ccc(/C=C/c2cc(O)cc(O)c2)cc1`, the inhibition entry in test [7] and in test [8] was “Active” in each case.
